# Assay outcomes deposited in PubChem by several laboratories.
# In the library only some 1.6% were active in any assay of this set; here they are far more common.
# GSTO1 counter: inhibitors of recombinant GSTO1, primary screen, counter-screen for RBBP9 inhibitor project, biochemical, fluorescence polarization | Glutathione S-transferase omega-1 (Homo sapiens), P78417 | activity-based probe fluorescence polarization | inhibition, % at 5.96 µM | 1.1% of 300,000 active;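 active means inhibition above the campaign mean inhibition plus 3 SD, cut at about 35% in these data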;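 further: 0% = GSTO1-1 with DMSO and 100% = wells lacking GSTO1-1 enzyme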
# Target sequence (P78417 whole entry, looked up): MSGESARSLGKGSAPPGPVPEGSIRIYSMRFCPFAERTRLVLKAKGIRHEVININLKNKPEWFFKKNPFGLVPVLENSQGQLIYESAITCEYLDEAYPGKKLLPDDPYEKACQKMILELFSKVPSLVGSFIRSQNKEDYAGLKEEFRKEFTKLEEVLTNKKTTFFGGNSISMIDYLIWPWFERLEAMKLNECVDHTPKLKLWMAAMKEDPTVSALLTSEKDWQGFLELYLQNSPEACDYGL
# GASC-1 inh: inhibitors of GASC-1 histone demethylase, primary screen, biochemical, fluorescence, DELFIA europium | inhibition, % at 2.35 µM | AID 2099, 2009 | 0.069% of 330,000 active | Lysine-specific demethylase 4C (Homo sapiens), Q9H3R0 | GST-JMJD2C(1-420) H3K9me3 demethylation;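 active means more than half of a compound's replicate wells show inhibition beyond 50%, single wells judged on their own value; inconclusive means some, but no more than half, of replicates pass 50% inhibition; inactive means no replicate passes 50% inhibition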;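 further: signal counts dimethyl H3K9 product captured on neutravidin plate; 0% = median of DMSO wells and 100% = 0.3 times that DMSO median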
# UBC9 SUMO inh: inhibitors of in vitro SUMOylation cascade, primary screen, biochemical, HTRF, uHTS; SUMO-conjugating enzyme UBC9 (Homo sapiens), P63279; HTRF SUMOylation assay, SAE1/SAE2 + UBC9; inhibition, % at 35 µM; 0.36% of 290,000 active; AID 2006, 2009; in the data active means inhibition above about 50%, passing the limit was not always enough; inconclusive means no clear call, values can overlap the other calls
# Target sequence (P63279 whole entry, looked up): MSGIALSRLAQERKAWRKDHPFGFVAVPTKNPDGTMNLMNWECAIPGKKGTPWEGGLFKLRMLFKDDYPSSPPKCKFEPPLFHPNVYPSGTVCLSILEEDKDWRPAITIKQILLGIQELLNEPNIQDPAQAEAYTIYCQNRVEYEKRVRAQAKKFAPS
# Apaf1 inhib: inhibitors of human Apaf-1 apoptosome, primary screen, biochemical, DEVD-Rh110 fluorescence, uHTS. Apoptotic protease-activating factor 1 (Homo sapiens), O14727. AID 489030, 2010. 0.71% of 330,000 active. reconstituted apoptosome caspase-3 activity. inhibition, % at 20 µM; active means inhibition of at least 40% at 20 µM;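 further: plate controls were DMSO wells for no effect and DEVD-CHO caspase inhibitor wells for full effect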
#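 Material: reconstituted apoptosome with Apaf-1, cytochrome c, caspase-9, procaspase-3, dATP. Technique: Rh110 fluorescence intensity. Buffer or medium: pH 7.5 Hepes buffer with CHAPS, BSA, DTT. Times: 30 min plus 50 min, RT.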
# TDP2 inh: human TDP2 enzyme inhibitors, primary screen, biochemical, epi absorbance, recombinant enzyme; T5PNP hydrolysis, p-nitrophenol absorbance 415 nm; inhibition, % at 12.8 µM; 0.34% of 370,000 active;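 active means inhibition above the mean of all tested compounds plus 3 SD, set per campaign, cut at about 25% in these data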;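 further: 0% = DMSO with enzyme and 100% = buffer with substrate but no TDP2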
#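 Incubation: 2 h at 37 °C; Test system: recombinant human TDP2; Quantity: enzyme 120 nM; Read-out basis: percent inhibition; Medium: 50 mM Tris-HCl pH 7.5 with Mg2+, KCl, DTT, BSA; Repeats: single replicate; Compound: 12.8 µM single point, 1% DMSO; Signal: epi absorbance; Reagent: 5 mM T5PNP chromogenic substrate; Benchmarks: no-enzyme high, DMSO-plus-enzyme low.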
# PAD4 FP inh: human PAD4 inhibitors, primary screen, biochemical, fluorescence polarization, 1536-well format; 0.41% of 330,000 active; recombinant PAD4, RCA probe fluorescence polarization; inhibition, % at 6.36 µM;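 active means percent inhibition above a cutoff equal to the mean of all tested compounds plus 3 SD, cut at about 15% in these data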;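 further: 0% = PAD4 with RCA probe and DMSO and 100% = probe without PAD4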
# * marks the source's active call; other numbers are inactive results; u = inconclusive; x = no result shown.
SMILES,GSTO1 counter,GASC-1 inh,UBC9 SUMO inh,Apaf1 inhib,TDP2 inh,PAD4 FP inh
COc1cccc(CNS(=O)(=O)c2ccc3c(c2)oc(=O)n3C)c1,9.2,1.7,9.0,5.4,15.2,-5.4
CCCCNC(=O)C1CCCN1C(=O)Nc1cc(C)cc(C)c1 (stereo not drawn),x,x,x,x,0.0,x
Cc1cc(N2C(=O)C(=O)/C(=C(/O)c3ccc(F)cc3)C2c2cccc(Br)c2)no1 (stereo not drawn),-9.1,56.2*,26.5,10.1,4.6,-1.5
OCc1csc(=Nc2ccccc2)n1-c1ccccc1,-3.8,57.3*,-2.2,-3.9,8.8,1.1
N#CCc1ccc(OC[C@@H](O)CN2CCC(C(O)(c3ccccc3)c3ccccc3)CC2)cc1,x,x,x,x,-6.8,x
COc1cc(-n2nc(C)c3c2OC(N)=C(C#N)C3c2ccccc2)c(Cl)c(Br)c1O (stereo not drawn),21.1,-1.3,-4.5,3.6,48.5*,26.0*
Cc1cccc2c1NC(=O)C2=O,x,x,x,x,4.9,x
CC(C)(C)OC(=O)NCCCc1ccc2c(c1)[C@]1(CCC[C@@H](OCc3ccccc3)[C@@H]1NC(=O)CCc1ccccc1)C(=O)N2Cc1ccccc1,x,x,x,x,-4.3,x
Nc1cccnc1Sc1cccc(Cl)c1,-0.5,15.2,-2.4,76.2*,-9.3,-4.9
O=C(N/N=C\C=C\c1ccco1)c1cc(-c2ccc3ccccc3c2)n[nH]1,-15.4,19.8,50.6*,19.0,0.4,-10.6
CN[C@H]1C[C@H]2c3cc(-c4ccc5c(c4)OCO5)ccc3CCN2C[C@H]1[C@H](C)O,x,x,x,x,2.1,x
Cc1c(C(=O)O)oc2ccc(S(=O)(=O)NCCC3=CCCCC3)cc12,36.6*,u,9.6,-1.6,-1.7,-1.6
Cc1cc(C)n(Cc2ccc(C(=O)N/N=C/c3ccc(-c4ccc([N+](=O)[O-])cc4)o3)o2)n1,35.9*,-37.5,x,-5.0,-17.3,-6.6
N#CCC[C@@H]1CC[C@]2(CCCN(C(=O)C3CCCCC3)C2)O1,x,x,x,x,7.0,x
COc1ccc2c(c1)CC(C1(O)C(=O)N(C)c3ccccc31)C2=O (stereo not drawn),5.8,50.6*,3.2,-10.6,-3.0,0.0
CC(C)N1CCc2c(sc(NC(=O)c3nc4ccccc4s3)c2C(N)=O)C1,-1.1,-0.8,-4.9,11.1,-8.7,2.4
CC(C)C(C#CC1CC1)N(Cc1ccc2c(c1)OCO2)C(N)=NC(=O)/C=C/c1ccccc1 (stereo not drawn),x,x,x,x,-6.4,x
O=C(NCC(c1cccs1)N1CCOCC1)c1ccccc1NS(=O)(=O)c1cccc([N+](=O)[O-])c1 (stereo not drawn),-4.0,-1.4,9.9,10.5,2.6,4.1
Cc1c(N=C2C=CC(=O)c3ccccc32)c(=O)n(-c2ccccc2)n1C,x,-7.1,56.0,x,23.7,x
Cc1ccc(CNC2CCC23CCC(c2ccccc2)CC3)o1 (stereo not drawn),x,x,x,x,-0.4,x
O=C(CN1CCc2onc(-c3ccc(-n4cc(C5=CCCCC5)nn4)cc3)c2C1=O)N1CCOCC1,x,x,x,x,5.4,x
Cc1ccc(NC(=O)C2CCCN2S(=O)(=O)c2cccnc2)cc1C (stereo not drawn),x,x,x,x,0.3,x
CCOC(=O)C(C)(C)N(Cc1ccc(C)cc1)S(=O)(=O)c1ccc(Cl)c([N+](=O)[O-])c1,61.8*,1.4,-17.9,11.2,-15.9,6.4
COc1ccc(/C=C2/CN(Cc3ccc(OC)cc3OC)C3=N[C@H](c4ccccc4)CC(=O)N32)cc1,x,x,x,x,-4.4,x
Cc1ccc(S(=O)(=O)c2cc(OC(=O)c3ccco3)ccc2OC(=O)c2ccco2)cc1,18.1,7.0,-6.9,9.5,1.2,1.1
SMILES,GSTO1 counter,GASC-1 inh,UBC9 SUMO inh,Apaf1 inhib,TDP2 inh,PAD4 FP inh
CCOC(=O)c1nn(-c2ccccc2)c(=O)c2c(NC(C)=O)scc12,6.0,0.5,4.8,-6.9,-7.0,-0.6
CNc1ccc(Br)cc(C(=O)/C=C/c2ccc(OC)cc2)c1=O,28.4,4.1,26.0,29.5,-7.0,-4.4
Cn1c(C(=O)N2CCN(C(=O)c3ccco3)CC2)cc2c(=O)n3ccccc3nc21,8.0,8.4,57.7*,9.6,2.2,2.3
Cc1cccc(NC(=O)C2CCCN(c3nnc(-n4cccc4)s3)C2)c1C (stereo not drawn),x,x,x,x,-8.9,x
COc1ccc(-c2cc(-c3ccccc3)n3ncnc3n2)cc1,-3.9,23.1,52.7*,6.8,-12.2,0.5
CCNC(=O)c1ccc2c(c1)S(=O)(=O)c1ccccc1C2=O,-0.3,51.1*,13.8,10.1,-13.4,2.5
Cc1cc(OC(C(=O)O)c2ccccc2)c2c(C)c(Cc3ccccc3)c(=O)oc2c1 (stereo not drawn),-49.8,4.6,51.1*,-4.0,-4.1,-0.2
O=C1c2[nH]nc(-c3ccccc3O)c2C(c2ccc(F)cc2)N1Cc1ccco1 (stereo not drawn),-40.5,-19.4,3.4,29.7,-10.4,0.3
Cc1ccnc(NC(=S)N2CC3CN(c4cccc(C(F)(F)F)c4)CC3C2)c1 (stereo not drawn),x,x,x,x,-2.1,x
COc1ccccc1CNS(=O)(=O)c1cc(CN2C(=O)c3cccnc3C2=O)ccc1OC,4.0,2.1,-1.5,-2.7,13.0,1.0
COc1ccc(O[C@H]2C=C[C@@H](c3ccccc3)O[C@@H]2CO/N=C(\C)CCN2CCc3nc(-c4ccccc4)c(-c4ccccc4)cc3C2)cc1,-0.3,0.9,0.1,47.5*,x,-4.7
CCc1cc(=O)oc2c3c(cc(OCC(=O)NCCCCCC(=O)O)c12)OC(C)(C)CC3,0.2,4.6,53.1*,-2.8,3.7,-6.6
O=C(NCc1cccc(F)c1)C1CCN(S(=O)(=O)Cc2ccccc2)CC1,8.5,72.6*,-14.7,-5.5,5.0,-1.6
O=C(O)c1ccc(N2N=C(c3ccccc3)CC2c2ccccc2)cc1 (stereo not drawn),4.3,0.5,61.5*,8.8,-8.5,-1.5
C/C(=N\N=C(/N)SC1CC(=O)N(c2ccc(Cl)cc2)C1=O)c1cccs1 (stereo not drawn),36.3*,0.9,1.8,-2.9,-9.1,-2.4
O=C(NCc1cccnc1)O[C@H]1CC[C@@]23CCCN2C(=O)CCC[C@H]3C1,x,x,x,x,-3.1,x
COc1ccc(S(=O)(=O)Nc2ccc(Oc3ccsc3C(=O)O)cc2)cc1,35.2*,9.4,3.6,-0.6,18.9,-0.5
Cc1c(Cl)cccc1NS(=O)(=O)c1ccc2c(c1)C1C=CCC1C(c1ccc(C(=O)O)cc1)N2 (stereo not drawn),24.1,8.8,96.6*,21.4,x,-22.0
CN1CCc2c(sc(NC(=O)c3ccc(C(=O)c4ccccc4)cc3)c2C(N)=O)C1,-24.3,-3.2,-8.5,43.7*,-5.3,1.1
CC1(OC(=O)c2ccc(Cl)nc2)C(=O)C=C2C=C(c3ccc(C#N)cc3)OC=C2C1=O (stereo not drawn),36.0*,4.6,x,x,x,1.2
